Hits are enriched below; roughly 2.9% of the tested compounds scored in any of these assays.
Cneo AK release: causes C. neoformans cell lysis; adenylate kinase release luminescence, 4 h; normalised: neutral wells 0, clomiphene wells 100; lysis activity, % at 15 µM; 360,000 compounds, 0.2% hits; AID 651654;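 active = mean lysis activity across replicates of at least 80%, whatever share of replicates individually reach that level; inactive = mean lysis activity below 80%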
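read-out = cell lysis signal | test system = log-phase Cryptococcus neoformans yeast cells | input = cells at 5 × 10^6 per mL | medium = fresh YPD growth medium | signal = luminescent adenylate kinase detection reagent | timing = 4 h at 37 °C static, read 1 h later | dosing = single dose | controls = Clomiphene as positive lysis control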
HIV Env fusion: HIV envelope-mediated fusion inhibition; HeLa-JRFL Env/CEM21 cell fusion, luciferase; inhibition, % at 12.3 µM; 360,000 compounds, 1.1% hits;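 active = mean replicate inhibition score of at least 50 and every replicate individually at or above 50; inconclusive = only one of the two criteria met; inactive = mean below 50 and not all replicates reaching 50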
PAX8 inh HTS: inhibitors of PAX8 transcriptional activity in RMG-I cells | RMG-I TPO-luciferase reporter, SteadyGlo, 24 h | inhibition, % at 12.6 µM | 360,000 compounds, 1.2% hits;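 active = mean replicate inhibition at least 60% with every replicate also reaching 60%; inconclusive = only one of the two criteria is met; inactive = mean below 60% and not all replicates reaching 60%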;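 note: luciferase light reporting Pax8 driven TPO promoter activity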
CDK5 inh: CDK5/p35 (human) kinase inhibition | Q00535+Q15078 | Recombinant CDK5/p35, ADP-Glo luminescence, 60 min | inhibition, % at 10 µM | 330,000 compounds, 0.01% hits | AID 488839;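 active = highest replicate inhibition of at least 50% and at least 75% of replicates reaching 50%; inconclusive = only one of the two criteria met; inactive = both criteria failed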
Target sequence (Q00535 whole entry, looked up): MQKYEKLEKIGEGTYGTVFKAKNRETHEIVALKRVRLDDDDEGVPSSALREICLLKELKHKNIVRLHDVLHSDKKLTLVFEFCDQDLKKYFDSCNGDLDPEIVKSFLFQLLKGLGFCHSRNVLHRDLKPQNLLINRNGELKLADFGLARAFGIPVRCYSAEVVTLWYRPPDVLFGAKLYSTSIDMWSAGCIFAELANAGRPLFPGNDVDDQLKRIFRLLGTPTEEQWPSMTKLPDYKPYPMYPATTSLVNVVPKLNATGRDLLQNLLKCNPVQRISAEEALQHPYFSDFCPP
Target sequence (Q15078 whole entry, looked up): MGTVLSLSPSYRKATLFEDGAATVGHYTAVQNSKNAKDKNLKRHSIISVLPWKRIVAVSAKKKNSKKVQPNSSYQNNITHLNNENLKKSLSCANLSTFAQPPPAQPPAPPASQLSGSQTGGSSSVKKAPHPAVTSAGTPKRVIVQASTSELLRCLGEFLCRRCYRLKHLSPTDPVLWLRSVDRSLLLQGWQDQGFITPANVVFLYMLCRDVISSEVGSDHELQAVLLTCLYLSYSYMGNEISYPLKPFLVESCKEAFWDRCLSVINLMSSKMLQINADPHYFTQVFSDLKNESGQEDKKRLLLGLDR
GSIS activator: GLuc luminescence reporter in INS-1E cells, primary screen for activators of glucose-dependent secretion of insulin; INS-1E GLuc reporter insulin secretion, 2-3 h; activation, % at 16.6 µM; 370,000 compounds, 0.61% hits; AID 743287;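 active = lowest replicate activation of at least 40%, so every replicate reaches that level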
dFosB act-1: enhances mouse delta FosB homodimer DNA binding. purified delta FosB, TAMRA-CDK5 oligo fluorescence polarization; percent of positive-control signal above neutral wells. P13346. activation, % at 25 µM. 340,000 compounds, 0.99% hits;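 active = mean activation above about 17%, with every replicate also reaching it, limit read from the data, passing the limit was not always enough; inconclusive = only one of the two conditions met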
dFosB act-2: delta FosB (mouse) homodimer activation; shares compounds with dFosB act-1; purified delta FosB, TAMRA-CDK5 oligo fluorescence polarization; normalised: neutral wells 0, positive control 100; activation, % at 24.9 µM; 2,400 tested, under 10 active; AID 588690;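 active = highest replicate activation at or above 34% and every replicate reaching that threshold; inconclusive = meets only one of the two criteria; inactive = meets neither criterion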;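 note: higher polarization means more probe DNA bound by delta FosB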
Each line names hits and unclear results; the compound was inactive in the other large screens (follow-up assays come after a bar, where shown).

C[C@@H]1CN([C@@H](C)CO)C(=O)c2cccc(NC(=O)Nc3ccc(F)cc3)c2O[C@H]1CN(C)Cc1ccncc1	none (no result: CDK5 inh, dFosB act-1)
COc1ccccc1S(=O)(=O)N(C)C[C@H]1Oc2cc(C#CCC(C)C)ccc2S(=O)(=O)N([C@@H](C)CO)C[C@@H]1C	none (no result: PAX8 inh HTS, CDK5 inh, dFosB act-1)
O=S(=O)(c1ccccc1)N1C[C@@H]2N[C@H](C1)C2c1ccc(-c2ccccc2)cc1 (stereo not given in full)	none (no result: Cneo AK release, HIV Env fusion, CDK5 inh, dFosB act-1)
Cc1noc(C)c1NC(=O)N(C)C[C@H]1OCCCC[C@@H](C)Oc2ccc(NC(=O)C3CCCCC3)cc2C(=O)N([C@@H](C)CO)C[C@H]1C	none (no result: CDK5 inh, dFosB act-1)
CC(=O)Nc1ccc2c(CSc3nnc(-c4cccnc4)n3-c3ccc(C)cc3C)cc(=O)oc2c1	none (no result: Cneo AK release)
COc1cc(/C=C(\C#N)c2nc3ccccc3[nH]2)ccc1OC(=O)c1ccco1	dFosB act-1 27 (no result: Cneo AK release, GSIS activator) | dFosB act-2 inactive
Cc1ccc(S(=O)(=O)NNC(=O)c2c(O)c3ccccc3[nH]c2=O)cc1	dFosB act-1 21 (no result: GSIS activator) | dFosB act-2 inactive
O=C(CSc1nnnn1-c1ccccc1)Nc1ncc(Cc2ccccc2Cl)s1	dFosB act-1 38.9 (no result: Cneo AK release) | dFosB act-2 inactive
CCCC(=O)N1CCC2(CC1)CN(S(=O)(=O)c1ccc(C)cc1)[C@H](CO)c1[nH]c3cc(OC)ccc3c12	none (no result: Cneo AK release, HIV Env fusion, CDK5 inh, dFosB act-1)
O=C(CN1C(=O)S/C(=C\c2ccccn2)C1=O)Nc1ccc(F)cc1	dFosB act-1 48.2 | dFosB act-2 inactive
Cc1cn(-c2cc(NC(=O)c3ccc(C)c(NC(=O)c4cccc(-c5cn[nH]c(=O)c5)c4)c3)cc(C(F)(F)F)c2)cn1	dFosB act-1 41.3 (no result: HIV Env fusion, PAX8 inh HTS, GSIS activator) | dFosB act-2 inactive
COc1ccc(Cl)cc1C(=O)NC(=S)Nc1cc(-c2nc3ccccc3[nH]2)ccc1C	dFosB act-1 36 (no result: HIV Env fusion, PAX8 inh HTS, GSIS activator) | dFosB act-2 inactive
O=c1c2ccccc2[nH]c(=S)n1Cc1ccc2c(c1)OCO2	dFosB act-1 21 | dFosB act-2 inactive
CC(C)C(=O)NNC(=O)c1csc(CS(=O)(=O)c2ccc(Cl)cc2)n1	none (no result: Cneo AK release, GSIS activator)
COC(=O)CNC(c1ccccc1)c1cc(Br)ccc1NC(=O)OCc1ccccc1 (stereo not given)	none (no result: HIV Env fusion, PAX8 inh HTS, GSIS activator)
O=C(COC(=O)c1ccc(Br)cc1)NCc1ccc(F)cc1	dFosB act-1 20 | dFosB act-2 inactive
Cc1ccc(S(=O)(=O)Nc2ccc3c(c2)CC(=O)N([C@@H](C)CO)C[C@@H](C)[C@@H](CN(C)Cc2ccc(Cl)c(Cl)c2)O3)cc1	none (no result: CDK5 inh, dFosB act-1)
C[C@@H]1CN([C@@H](C)CO)C(=O)c2cc(NC(=O)c3ccncc3)ccc2O[C@H]1CN(C)S(C)(=O)=O	none (no result: CDK5 inh, dFosB act-1)
CC1(C)CC(=O)C2=C(C1)N(c1ccc(F)cc1)C(=O)CC2c1cccnc1 (stereo not given)	none
CCCCCc1ccc(-c2ccc(=O)[nH]n2)cc1	none (no result: GSIS activator)
COc1ccc(S(=O)(=O)N[C@@H]2CC[C@H](CCn3cc(-c4ccccc4F)nn3)O[C@H]2CO)cc1	none (no result: CDK5 inh, dFosB act-1)
CC(=O)Nc1ccc(SCC(=O)c2c(N)n(Cc3ccccc3)c(=O)n(C)c2=O)cc1	dFosB act-1 17 | dFosB act-2 inactive
COc1ccccc1C#Cc1ccc([C@H]2[C@@H](CO)N(C(=O)C3CCCC3)[C@H]2C#N)cc1	none (no result: Cneo AK release, HIV Env fusion, PAX8 inh HTS, CDK5 inh, dFosB act-1)
COc1ccc(-c2nc(-c3ccc(NC(=O)c4ccncc4)cc3)no2)cc1OC	none (no result: HIV Env fusion, PAX8 inh HTS, GSIS activator)
COc1ccc2[nH]c(=O)c(CN(Cc3nnnn3Cc3ccc(F)cc3)CC3CCCO3)cc2c1 (stereo not given)	none (no result: Cneo AK release, HIV Env fusion, PAX8 inh HTS, GSIS activator)
O=C(Nc1ccccc1C(=O)NC(Cc1ccccc1)C(=O)NC1CCCCC1)c1ccccc1 (stereo not given)	HIV Env fusion 66, dFosB act-1 21 (no result: Cneo AK release) | dFosB act-2 inactive
O=C(Cn1cnc2c(nnn2Cc2ccc(F)cc2)c1=O)Nc1ccc2c(c1)OCCO2	dFosB act-1 27 | dFosB act-2 inactive
COc1cc(C(=O)NCc2ccc(-c3nc4ccccc4o3)cc2)cc(OC)c1OC	dFosB act-1 27 (no result: HIV Env fusion, PAX8 inh HTS, GSIS activator) | dFosB act-2 inactive
O=C(NCCc1ccccc1)C1CCC(CNc2nc(=S)[nH]c3ccccc23)CC1 (stereo not given)	dFosB act-1 24 (no result: GSIS activator) | dFosB act-2 inactive
COc1ccc(Br)cc1/C=C/C(=O)NC(=S)Nc1ccc(CN2CCOCC2)cc1	dFosB act-1 48.3 | dFosB act-2 inactive
CN(C)CC(=O)N[C@@H]1CC[C@@H](CC(=O)NCc2ccc(Cl)cc2)O[C@@H]1CO	none (no result: CDK5 inh, dFosB act-1)
c1cc2c3c(cccc3c1)C(N1CCOCC1)=N2	none
O=C(O)c1ccc(COc2ccccc2/C=C2/NC(=O)N(c3cccc(Cl)c3)C2=O)cc1	dFosB act-1 28 (no result: Cneo AK release, PAX8 inh HTS) | dFosB act-2 inactive
CC(=O)Nc1ccc(O)c(-c2nc3ccccc3s2)c1	none (no result: Cneo AK release)
COc1ccc(NC(=O)Cn2nnc(C(=O)NCCc3ccccc3)c2N)cc1	dFosB act-1 29 (no result: Cneo AK release) | dFosB act-2 inactive
CCc1ccc(NC(=O)Cn2nnc(C(=O)NCCc3ccc(OC)c(OC)c3)c2N)cc1	dFosB act-1 83 | dFosB act-2 inactive
Cc1cc2c(cc1C)C(c1cc(Br)ccc1F)CC(=O)N2 (stereo not given)	dFosB act-1 21.7 (no result: Cneo AK release, GSIS activator) | dFosB act-2 inactive
O=C(NC(C(=O)N/N=C/c1cccc2ccccc12)c1n[nH]c(=O)c2ccccc12)c1ccccc1 (stereo not given)	dFosB act-1 27.5 (no result: HIV Env fusion, PAX8 inh HTS, GSIS activator) | dFosB act-2 inactive
C[C@@H](NC(=O)Cn1cnc2c(NCc3ccccc3)ncnc21)c1cccc2ccccc12	dFosB act-1 38 | dFosB act-2 inactive
CCN(CC)CCN(C(=O)c1ccc(S(=O)(=O)N2CCCCC2)cc1)c1nc2cc3c(cc2s1)OCO3	dFosB act-1 31.5 (no result: Cneo AK release, HIV Env fusion, PAX8 inh HTS, GSIS activator) | dFosB act-2 inactive
COc1ccc(C(=O)NCC(=O)Nc2ccc(-c3ccccc3)cc2)cc1	dFosB act-1 38 | dFosB act-2 inactive
COc1ccc(C(=O)/C=C2\Sc3ccccc3N2C)cc1	none (no result: Cneo AK release)
CCc1ccc(NC(=O)C2CCN(c3ncnc4c3nc3n4CCCCC3)CC2)cc1	none
Cn1c(NCc2ccccc2)nc2cc(-c3ccccc3)sc2c1=O	none (no result: CDK5 inh, dFosB act-1)
O=C(Nc1nccs1)c1cc(-c2ccccn2)nc2c(Cl)cccc12	dFosB act-1 39 | dFosB act-2 inactive
CC/C(=N\NC(=O)CSCc1ccccc1Br)c1ccc2c(c1)OCCO2	dFosB act-1 20 (no result: GSIS activator) | dFosB act-2 inactive
C[C@H]1CN([C@@H](C)CO)C(=O)Cc2cc(NS(=O)(=O)c3ccccc3)ccc2O[C@@H]1CN(C)CC1CC1	none (no result: HIV Env fusion, CDK5 inh, dFosB act-1)
Cc1cncn1CCc1nc2c3ccccc3nc(SCC(=O)Nc3cccc(Cl)c3)n2n1	none (no result: Cneo AK release, CDK5 inh)
COc1ccccc1CNC(=O)COC(=O)c1cc2ccccc2o1	dFosB act-1 31 (no result: PAX8 inh HTS, GSIS activator) | dFosB act-2 inactive
COc1cc2[nH]c(=O)n(Cc3ccc(C(=O)NCCCN4CCC(C)CC4)cc3)c(=O)c2cc1OC	dFosB act-1 28 (no result: PAX8 inh HTS, GSIS activator) | dFosB act-2 inactive

Screening data as filed in PubChem BioAssay.
